In ChEMBL document CHEMBL5678808, “Human target validation of phosphoinositide 3-kinase (PI3K)β: effects on platelets and insulin sensitivity, using AZD6482 a novel PI3Kβ inhibitor” (J Thromb Haemost, 2012):

Legend:
[1] = Toxicity in Sprague-Dawley rat hyperinsulinemic-euglycemic glucose clamp model assessed as increase in blood pressure at 1000 ug/kg/min, iv for 2 mins followed by 50 ug/kg/min, iv for 28 mins; assay type: organism-based; conditions: in vivo, 0.5 h, time 30 min
Summary of the method: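 Anesthetized rats underwent two consecutive hyperinsulinemic–euglycemic clamps with human insulin infusion: a baseline Clamp1, then Clamp2 with vehicle or AZD6482 i.v. (n = 4–5/group). Blood pressure and heart rate were followed during control periods and after drug administration. Steady-state glucose infusion rate maintained euglycemia.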

Rattus norvegicus [2] = assay: Insulin sensitizing activity in Sprague-Dawley rat hyperinsulinemic-euglycemic glucose clamp model assessed as glucose infusion rate required to maintain euglycemia during infusion of human insulin at 1000 ug/kg/min, iv for 2 mins followed by 50 ug/kg/min, iv for 28 mins measured during clamp 2 (reference value: 138 +/- 4 umol/min/kg); assay type: functional; conditions: time 30 min, 0.5 h
Summary of the method: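 Anesthetized rats; hyperinsulinemic–euglycemic clamp with human insulin infused. A baseline clamp (Clamp1) was followed by a second clamp (Clamp2) with vehicle or drug i.v. The drug was given as a low dose (1000 μg kg−1 + 50 μg kg min−1) or a high dose (6000 μg kg−1 + 300 μg kg min−1). Steady-state glucose infusion rate for euglycemia was recorded, with plasma glucose, human insulin and total insulin; mean ± SEM, n = 4–5/group.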

Rattus norvegicus [3] = species on record: Rattus norvegicus; assay: Inhibition of rat CK1 at 10 uM relative to control
[4] = target: Serine/threonine-protein kinase mTOR (Homo sapiens, UniProt P42345); assay: Inhibition of mTOR (unknown origin)
[5] = target: Serine/threonine-protein kinase N2 (Homo sapiens) (UniProt Q16513); assay: Inhibition of human PRK2 at 10 uM relative to control
[6] = target: Dual specificity tyrosine-phosphorylation-regulated kinase 3 (Homo sapiens) (UniProt O43781); assay: Inhibition of human DYRK3 phosphorylation at 10 uM relative to control
Chain of Dual specificity tyrosine-phosphorylation-regulated kinase 3 (Homo sapiens) (O43781 whole entry): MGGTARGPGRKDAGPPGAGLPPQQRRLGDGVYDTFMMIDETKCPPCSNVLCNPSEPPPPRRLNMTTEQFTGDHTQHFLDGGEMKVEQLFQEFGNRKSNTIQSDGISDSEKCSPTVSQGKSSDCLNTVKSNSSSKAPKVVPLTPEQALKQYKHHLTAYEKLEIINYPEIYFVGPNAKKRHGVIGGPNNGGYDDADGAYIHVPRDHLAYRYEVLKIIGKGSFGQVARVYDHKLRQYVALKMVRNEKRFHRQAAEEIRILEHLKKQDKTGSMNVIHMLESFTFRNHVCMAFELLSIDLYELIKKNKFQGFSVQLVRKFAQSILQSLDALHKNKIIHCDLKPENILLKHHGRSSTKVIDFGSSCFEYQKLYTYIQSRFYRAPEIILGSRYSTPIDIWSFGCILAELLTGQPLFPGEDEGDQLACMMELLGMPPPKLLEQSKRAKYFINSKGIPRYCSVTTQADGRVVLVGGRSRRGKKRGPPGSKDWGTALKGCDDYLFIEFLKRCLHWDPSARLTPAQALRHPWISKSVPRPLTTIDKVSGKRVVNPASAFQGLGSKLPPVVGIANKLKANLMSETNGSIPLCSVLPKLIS

Chain of Serine/threonine-protein kinase N2 (Homo sapiens) (Q16513 whole entry, looked up): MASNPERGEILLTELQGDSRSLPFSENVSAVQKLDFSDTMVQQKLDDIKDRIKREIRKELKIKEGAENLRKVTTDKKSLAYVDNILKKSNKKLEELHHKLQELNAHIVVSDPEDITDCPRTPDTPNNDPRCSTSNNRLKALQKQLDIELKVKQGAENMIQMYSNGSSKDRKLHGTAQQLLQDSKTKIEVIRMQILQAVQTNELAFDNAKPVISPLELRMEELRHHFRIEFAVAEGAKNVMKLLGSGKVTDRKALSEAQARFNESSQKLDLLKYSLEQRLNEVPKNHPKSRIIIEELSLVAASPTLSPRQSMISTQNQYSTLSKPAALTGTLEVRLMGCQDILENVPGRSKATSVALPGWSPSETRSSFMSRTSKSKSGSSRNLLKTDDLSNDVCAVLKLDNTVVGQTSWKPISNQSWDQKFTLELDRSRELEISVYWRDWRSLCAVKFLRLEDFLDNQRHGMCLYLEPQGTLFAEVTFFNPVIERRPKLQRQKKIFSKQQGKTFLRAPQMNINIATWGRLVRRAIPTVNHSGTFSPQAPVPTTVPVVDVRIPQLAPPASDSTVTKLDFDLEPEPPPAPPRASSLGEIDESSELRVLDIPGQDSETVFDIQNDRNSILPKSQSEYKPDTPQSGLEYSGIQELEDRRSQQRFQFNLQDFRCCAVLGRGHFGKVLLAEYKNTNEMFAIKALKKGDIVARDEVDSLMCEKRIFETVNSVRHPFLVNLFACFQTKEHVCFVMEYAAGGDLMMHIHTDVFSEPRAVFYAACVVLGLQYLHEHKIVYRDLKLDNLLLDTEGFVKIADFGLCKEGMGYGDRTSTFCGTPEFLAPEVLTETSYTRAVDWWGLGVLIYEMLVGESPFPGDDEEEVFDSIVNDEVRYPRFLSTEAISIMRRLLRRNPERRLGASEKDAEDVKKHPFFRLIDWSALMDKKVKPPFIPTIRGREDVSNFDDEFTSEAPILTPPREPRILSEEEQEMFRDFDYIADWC

inhibition (Rattus norvegicus [3]): 6.6%
IC50 [4]: 8 µM
inhibition [5]: -2.9%
inhibition [6]: 16%
SMILES: Cc1cc([C@@H](C)Nc2ccccc2C(=O)O)c2nc(N3CCOCC3)cc(=O)n2c1 [AZD-6482]
Activity [1]: 6 mmHg
Activity (Rattus norvegicus [2]): 107 µmol/min/kg
